Source: ChEMBL document CHEMBL1649112, “Effects of exposure of Clostridium difficile PCR ribotypes 027 and 001 to fluoroquinolones in a human gut model” (Antimicrob Agents Chemother, 2009)
Activity calls are given as the source filed them. The rule behind the calls is not given here.

Key:
Bifidobacterium [1] = experiment: Antimicrobial activity against Bifidobacterium in three-stage chemostat gut model assessed as log reduction in bacterial count at 43 mg/liter administered daily for 7 days; type: functional
Summary of the method: (§1)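 Three-stage anaerobic chemostat (37°C, N2-sparged; vessels at pH 5.5, 6.2 and 6.8; 66.7 h total retention) primed with 10% (wt/vol) pooled C. difficile-negative feces from healthy elderly donors. Instillation began on day 21. Vessel 2 and 3 samples were diluted 10-fold serially to 10–7 in prereduced peptone water and plated on selective agars in triplicate; counts are log10 CFU/ml.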

Lactobacillus [2] = experiment: Antimicrobial activity against Lactobacillus in three-stage chemostat gut model assessed as log reduction in bacterial count at 43 mg/liter administered daily for 7 days; type: functional; summary of the method: as §1
[3] = Drug level in human feces; type: ADME, tissue-based
Bacteroides sp. = experiment: Antimicrobial activity against Bacteroides sp. in three-stage chemostat gut model assessed as log reduction in bacterial count at 63 mg/liter administered daily for 7 days; type: functional; summary of the method: as §1
Lactobacillus [4] = experiment: Antimicrobial activity against Lactobacillus in three-stage chemostat gut model assessed as log reduction in bacterial count at 63 mg/liter administered daily for 7 days; type: functional; summary of the method: as §1
Clostridium = experiment: Antimicrobial activity against Clostridium in three-stage chemostat gut model assessed as log reduction in bacterial count at 63 mg/liter administered daily for 7 days; type: functional; summary of the method: as §1
Enterococcus = experiment: Antimicrobial activity against Enterococcus in three-stage chemostat gut model assessed as log reduction in bacterial count at 63 mg/liter administered daily for 7 days; type: functional, organism-based; summary of the method: as §1
Clostridioides difficile [5] = experiment: Antimicrobial activity against Clostridium difficile PCR ribotype 027 expressing gyrB Glu466Lys mutant grown on fluoroquinolone-containing medium after 48 hrs; type: functional; details: PCR ribotype 027, 48 h
Clostridioides difficile [6] = experiment: Antimicrobial activity against Clostridium difficile PCR ribotype 001 expressing gyrB Glu466Lys mutant grown on fluoroquinolone-containing medium after 48 hrs; type: functional; details: PCR ribotype 001, 48 h
Clostridioides difficile [7] = experiment: Induction of cytotoxin production in Clostridium difficile PCR ribotype 027 in three-stage chemostat gut model at 63 mg/liter administered daily for 7 days measured after 2 days; type: functional, organism-based
Summary of the method: (§2)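 Gut model as above; on day 21 drug instillation began and a second C. difficile spore inoculum was added to vessel 1. Sample supernatants (16,000 x g) were diluted serially to 10–7 in PBS pH 7.4 and applied to Vero monolayers at 37°C in 5% CO2. Cell rounding was read at 24 and 48 h, and titers are given in relative units.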

Clostridioides difficile [8] = experiment: Induction of cytotoxin production in Clostridium difficile PCR ribotype 001 in three-stage chemostat gut model at 63 mg/liter administered daily for 7 days measured after 3 days; type: functional, organism-based; summary of the method: as §2
Bifidobacterium [9] = experiment: Antimicrobial activity against Bifidobacterium in three-stage chemostat gut model assessed as log reduction in bacterial count at 139 mg/liter administered every 12 hrs for 7 days; type: functional; summary of the method: as §1

COc1c(N2C[C@@H]3CCCN[C@@H]3C2)c(F)cc2c(=O)c(C(=O)O)cn(C3CC3)c12 [MOXIFLOXACIN]
Activity (Bifidobacterium [1]): inactive | Activity (Lactobacillus [2]): inactive | Drug uptake [3]: 66 mg/kg

C[C@H]1COc2c(N3CCN(C)CC3)c(F)cc3c(=O)c(C(=O)O)cn1c23.C[C@H]1COc2c(N3CCN(C)CC3)c(F)cc3c(=O)c(C(=O)O)cn1c23.O [LEVOFLOXACIN]
FC (Bacteroides sp.): 1 | Activity (Lactobacillus [4]): inactive | Activity (Clostridium): inactive | Activity (Enterococcus): inactive | MIC (Clostridioides difficile [5]): 256 mg/L | MIC (Clostridioides difficile [6]): 256 mg/L | Drug uptake [3]: 94 mg/kg | Activity (Clostridioides difficile [7]): Active | Activity (Clostridioides difficile [8]): Active

O=C(O)c1cn(C2CC2)c2cc(N3CCNCC3)c(F)cc2c1=O [CIPROFLOXACIN]
Activity (Bifidobacterium [9]): Active | Drug uptake [3]: 139 mg/kg
